Laboratory results from ChEMBL document CHEMBL2384906, “Biological activity, design, synthesis and structure activity relationship of some novel derivatives of curcumin containing sulfonamides” (Eur J Med Chem, 2013).
In brackets after ≈: the same amount, converted by molar mass. Activity calls are given as the source filed them. The rule behind the calls is not given here.

Tests used:
[1] = tested on: Salmonella typhi; assay: Antimicrobial activity against Salmonella typhi ATCC 23564 after 24 hrs by broth micro serial dilution method; type: functional, Salmonella enterica subsp. enterica serovar Typhi; details: Salmonella enterica, ATCC 23564, 24 h
[2] = tested on: Pseudomonas aeruginosa; assay: Antimicrobial activity against Pseudomonas aeruginosa ATCC 15499 assessed as diameter of inhibition zone at 20 uM after 24 hrs by Kirby -Baur disc diffusion method; type: functional
Method in brief: (§1)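 Kirby-Bauer disc diffusion was used. Acetone stocks (160 µM) were serially doubled down to 80, 40 and 20 µM. 4 µL of each went onto 5 mm sterile paper discs, which were dried 30 min at 50 °C. Inoculum was 1.5 × 10⁸ CFU/mL diluted to 3 × 10² CFU/mL, and 50 µL was spread on Mueller-Hinton agar. After 24 h at 37 °C the inhibition-zone diameter was measured. Ciprofloxacin served as positive control.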

[3] = tested on: HCT-116; assay: Cytotoxicity against human HCT116 cells after 24 hrs by MTT assay; type: functional, cell-based
Method in brief: (§2)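 The MTT assay seeded 5 × 10⁴ cells per well and grew them 24 h in RPMI 1640 with compound at 2.5–200 µM. Medium without cells was the blank and adriamycin the positive control. MTT was added for 4 h at 37 °C, formazan was solubilised, and absorbance was read at 570 nm. IC50 is the concentration that cuts viability 50% against untreated cells.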

[4] = tested on: Pseudomonas aeruginosa; assay: Antimicrobial activity against Pseudomonas aeruginosa ATCC 15499 after 24 hrs by broth micro serial dilution method; type: functional; details: ATCC 15499, 24 h
Method in brief: (§3)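 This was broth microdilution in autoclaved Mueller-Hinton broth. 150 µL of compound per well was serially diluted […], and 50 µL of test organism was added. Plates were incubated 24 h at 37 °C and optical density was read.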

[5] = tested on: Bacillus cereus; assay: Antimicrobial activity against Bacillus cereus MTCC 7350 assessed as diameter of inhibition zone at 40 uM after 24 hrs by Kirby -Baur disc diffusion method; type: functional; method in brief: as §1
[6] = tested on: Salmonella typhi; assay: Antimicrobial activity against Salmonella typhi ATCC 23564 assessed as diameter of inhibition zone at 80 uM after 24 hrs by Kirby -Baur disc diffusion method; type: functional, Salmonella enterica subsp. enterica serovar Typhi; details: Salmonella enterica, ATCC 23564, 24 h; read-out: DIZ
[7] = tested on: Mus musculus; assay: Antiinflammatory activity in mouse assessed as inhibition of carrageenan-induced increase in paw volume at 200 mg/kg administered 1 hr prior to carrageenan challenge measured after 3 hrs relative to control; type: functional
Method in brief: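 Mice were fasted 2 h and placed in groups of five. Controls received saline i.p. Phenylbutazone was given at 100 mg/kg i.p., curcumin at 200 mg/kg i.p., and derivatives at 200 mg/kg. After 1 h, 0.1 mL of 1% carrageenan in saline was injected subplantar into the right hind paw. Paw volume was followed by plethysmometer for 3 h, and % inhibition was calculated as (Vc − Vt)/Vc × 100.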

[8] = tested on: Trichoderma viride; assay: Antifungal activity against Trichoderma viride MTCC 1107 assessed as zone of inhibition at 80 uM after 48 hrs by disc diffusion method; type: functional; details: MTCC 1107, 48 h, read-out: IZ
Method in brief: (§4)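 Spores from 4-day potato dextrose agar cultures, suspended in sterile water at 1.5 × 10⁵ CFU/mL. 0.2 mL was spread on potato dextrose agar. 5 mm filter-paper discs soaked with test compound were laid on the lawn. Incubation was 48 h at 28 °C, then the inhibition zone was measured in mm. Fluconazole was the positive control and acetone the negative control.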

[9] = tested on: Aspergillus niger; assay: Antifungal activity against Aspergillus niger MTCC 1108 after 48 hrs; type: functional; details: MTCC 1108, 48 h
[10] = tested on: Staphylococcus aureus; assay: Antimicrobial activity against Staphylococcus aureus ATCC 11632 assessed as diameter of inhibition zone at 40 uM after 24 hrs by Kirby -Baur disc diffusion method; type: functional; details: ATCC 11632, 24 h, read-out: DIZ; method in brief: as §1
[11] = tested on: Staphylococcus aureus; assay: Antimicrobial activity against Staphylococcus aureus ATCC 11632 assessed as diameter of inhibition zone at 20 uM after 24 hrs by Kirby -Baur disc diffusion method; type: functional; details: ATCC 11632, 24 h, read-out: DIZ; method in brief: as §1
[12] = tested on: HeLa; assay: Cytotoxicity against human HeLa cells after 24 hrs by MTT assay; type: functional, cell-based; method in brief: as §2
[13] = tested on: Aspergillus flavus; assay: Antifungal activity against Aspergillus flavus MTCC 1021 after 48 hrs; type: functional
[14] = tested on: Trichoderma viride; assay: Antifungal activity against Trichoderma viride MTCC 1107 assessed as zone of inhibition at 40 uM after 48 hrs by disc diffusion method; type: functional; details: MTCC 1107, 48 h, read-out: IZ; method in brief: as §4
[15] = tested on: Staphylococcus aureus; assay: Antimicrobial activity against Staphylococcus aureus ATCC 11632 assessed as diameter of inhibition zone at 80 uM after 24 hrs by Kirby -Baur disc diffusion method; type: functional; details: ATCC 11632, 24 h, read-out: DIZ; method in brief: as §1
[16] = tested on: QG-56; assay: Cytotoxicity against human QG56 cells after 24 hrs by MTT assay; type: functional, cell-based; method in brief: as §2
[17] = tested on: Pseudomonas aeruginosa; assay: Antimicrobial activity against Pseudomonas aeruginosa ATCC 15499 assessed as diameter of inhibition zone at 80 uM after 24 hrs by Kirby -Baur disc diffusion method; type: functional; details: ATCC 15499, 24 h, read-out: DIZ; method in brief: as §1
[18] = tested on: Salmonella typhi; assay: Antimicrobial activity against Salmonella typhi ATCC 23564 assessed as diameter of inhibition zone at 20 uM after 24 hrs by Kirby -Baur disc diffusion method; type: functional, Salmonella enterica subsp. enterica serovar Typhi; details: Salmonella enterica, ATCC 23564, 24 h; read-out: DIZ
[19] = tested on: Escherichia coli; assay: Antimicrobial activity against Escherichia coli ATCC 35218 assessed as diameter of inhibition zone at 20 uM after 24 hrs by Kirby -Baur disc diffusion method; type: functional; details: ATCC 35218, 24 h, read-out: DIZ; method in brief: as §1
[20] = tested on: Escherichia coli; assay: Antimicrobial activity against Escherichia coli ATCC 35218 assessed as diameter of inhibition zone at 80 uM after 24 hrs by Kirby -Baur disc diffusion method; type: functional; details: ATCC 35218, 24 h, read-out: DIZ; method in brief: as §1
[21] = tested on: Bacillus cereus; assay: Antimicrobial activity against Bacillus cereus MTCC 7350 assessed as diameter of inhibition zone at 80 uM after 24 hrs by Kirby -Baur disc diffusion method; type: functional; details: MTCC 7350, 24 h, read-out: DIZ; method in brief: as §1
[22] = tested on: Aspergillus flavus; assay: Antifungal activity against Aspergillus flavus MTCC 1021 assessed as zone of inhibition at 80 uM after 48 hrs by disc diffusion method; type: functional; method in brief: as §4
[23] = tested on: Curvularia lunata; assay: Antifungal activity against Curvularia lunata MTCC 581 after 48 hrs; type: functional; details: MTCC 581, 48 h
[24] = tested on: Bacillus cereus; assay: Antimicrobial activity against Bacillus cereus MTCC 7350 after 24 hrs by broth micro serial dilution method; type: functional; details: MTCC 7350, 24 h; method in brief: as §3
[25] = tested on: Aspergillus niger; assay: Antifungal activity against Aspergillus niger MTCC 1108 assessed as zone of inhibition at 20 uM after 48 hrs by disc diffusion method; type: functional; method in brief: as §4
[26] = tested on: Aspergillus niger; assay: Antifungal activity against Aspergillus niger MTCC 1108 assessed as zone of inhibition at 80 uM after 48 hrs by disc diffusion method; type: functional; details: MTCC 1108, 48 h, read-out: IZ; method in brief: as §4
[27] = tested on: Curvularia lunata; assay: Antifungal activity against Curvularia lunata MTCC 581 assessed as zone of inhibition at 40 uM after 48 hrs by disc diffusion method; type: functional; details: MTCC 581, 48 h, read-out: IZ; method in brief: as §4
[28] = tested on: Escherichia coli; assay: Antimicrobial activity against Escherichia coli ATCC 35218 assessed as diameter of inhibition zone at 40 uM after 24 hrs by Kirby -Baur disc diffusion method; type: functional; details: ATCC 35218, 24 h, read-out: DIZ; method in brief: as §1
[29] = tested on: Escherichia coli; assay: Antimicrobial activity against Escherichia coli ATCC 35218 after 24 hrs by broth micro serial dilution method; type: functional; details: ATCC 35218, 24 h; method in brief: as §3
[30] = tested on: Salmonella typhi; assay: Antimicrobial activity against Salmonella typhi ATCC 23564 assessed as diameter of inhibition zone at 40 uM after 24 hrs by Kirby -Baur disc diffusion method; type: functional, Salmonella enterica subsp. enterica serovar Typhi; details: Salmonella enterica, ATCC 23564, 24 h; read-out: DIZ
[31] = tested on: Trichoderma viride; assay: Antifungal activity against Trichoderma viride MTCC 1107 after 48 hrs; type: functional; details: MTCC 1107, 48 h
[32] = tested on: Curvularia lunata; assay: Antifungal activity against Curvularia lunata MTCC 581 assessed as zone of inhibition at 80 uM after 48 hrs by disc diffusion method; type: functional; details: MTCC 581, 48 h, read-out: IZ; method in brief: as §4
[33] = tested on: Pseudomonas aeruginosa; assay: Antimicrobial activity against Pseudomonas aeruginosa ATCC 15499 assessed as diameter of inhibition zone at 40 uM after 24 hrs by Kirby -Baur disc diffusion method; type: functional; method in brief: as §1
[34] = tested on: Bacillus cereus; assay: Antimicrobial activity against Bacillus cereus MTCC 7350 assessed as diameter of inhibition zone at 20 uM after 24 hrs by Kirby -Baur disc diffusion method; type: functional; method in brief: as §1
[35] = tested on: HepG2; assay: Cytotoxicity against human HepG2 cells after 24 hrs by MTT assay; type: functional, cell-based; method in brief: as §2
[36] = tested on: Trichoderma viride; assay: Antifungal activity against Trichoderma viride MTCC 1107 assessed as zone of inhibition at 20 uM after 48 hrs by disc diffusion method; type: functional; method in brief: as §4
[37] = tested on: Aspergillus niger; assay: Antifungal activity against Aspergillus niger MTCC 1108 assessed as zone of inhibition at 40 uM after 48 hrs by disc diffusion method; type: functional; details: MTCC 1108, 48 h, read-out: IZ; method in brief: as §4
[38] = tested on: Curvularia lunata; assay: Antifungal activity against Curvularia lunata MTCC 581 assessed as zone of inhibition at 20 uM after 48 hrs by disc diffusion method; type: functional; method in brief: as §4
[39] = tested on: Staphylococcus aureus; assay: Antimicrobial activity against Staphylococcus aureus ATCC 11632 after 24 hrs by broth micro serial dilution method; type: functional; details: ATCC 11632, 24 h; method in brief: as §3

## COc1cc(/C=C/C(O)=C/C(/C=C/c2ccc(O)c(OC)c2)=N/c2ccc(S(N)(=O)=O)cc2)ccc1O
[1]
  MIC: 40 µM (≈ 20.9 µg/mL)
[2]
  diameter of the inhibition zone (DIZ): inactive
[3]
  IC50: 50 µM
[4]
  MIC: > 80 µM
[5]
  diameter of the inhibition zone (DIZ): inactive
[6]
  zone of inhibition at 80 µM: 13 mm
[7]
  inhibition in vivo at 200 mg/kg: 29%
[8]
  zone of inhibition at 80 µM: 11 mm
[9]
  MIC: 40 µM (≈ 20.9 µg/mL)
[10]
  zone of inhibition at 40 µM: 13 mm
[11]
  zone of inhibition at 20 µM: 10 mm
[12]
  IC50: 100 µM
[13]
  MIC: inactive
[14]
  zone of inhibition at 40 µM: 10 mm
[15]
  zone of inhibition at 80 µM: 14 mm
[16]
  IC50: 100 µM
[17]
  zone of inhibition at 80 µM: 11 mm
[18]
  zone of inhibition at 20 µM: 9 mm
[19]
  zone of inhibition at 20 µM: 12 mm
[20]
  zone of inhibition at 80 µM: 15 mm
[21]
  zone of inhibition at 80 µM: 9 mm
[22]
  inhibition zone (IZ): inactive
[23]
  MIC: 80 µM (≈ 41.8 µg/mL)
[24]
  MIC: > 80 µM
[25]
  inhibition zone (IZ): inactive
[26]
  zone of inhibition at 80 µM: 11 mm
[27]
  zone of inhibition at 40 µM: 9 mm
[28]
  zone of inhibition at 40 µM: 13 mm
[29]
  MIC: 40 µM (≈ 20.9 µg/mL)
[30]
  zone of inhibition at 40 µM: 11 mm
[31]
  MIC: 80 µM (≈ 41.8 µg/mL)
[32]
  zone of inhibition at 80 µM: 12 mm
[33]
  diameter of the inhibition zone (DIZ): inactive
[34]
  diameter of the inhibition zone (DIZ): inactive
[35]
  IC50: 50 µM
[36]
  inhibition zone (IZ): inactive
[37]
  zone of inhibition at 40 µM: 9 mm
[38]
  inhibition zone (IZ): inactive
[39]
  MIC: 40 µM (≈ 20.9 µg/mL)
